Assay [1] relates to Rattus norvegicus. Kind of assay: Inhibitory activity against AII-Induced Pressor response at 0.03 mg/Kg at 3 hour. It is filed as functional. The method in brief: (§1)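 Male Wistar-Imamichi rats (300–400 g) cannulated under pentobarbital (50 mg/kg ip), fasted 24 h, tested conscious the next day. AII 50 ng/kg iv was repeated until constant, then compound in 50% aqueous DMF given orally. AII was repeated over 8 h, and mean blood pressure response inhibition (%) was recorded at 1, 3, 6 h. n = 3–5.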

The test system of assay [2] is Rattus norvegicus. Nature of the assay: Inhibitory activity against AII-Induced Pressor response at 0.03 mg/Kg at 1 hr. It is filed as functional. An outline of the steps: as §1
Assay [3] has as its system Rattus norvegicus. Kind of assay: Inhibitory activity against AII-Induced Pressor response at 0.1 mg/Kg at 1 hr. It is filed as functional. The method in brief: as §1
Assay [4] concerns Rattus norvegicus. Kind of assay: Inhibitory activity against AII-Induced Pressor response at 0.3 mg/Kg at 1 hr. It is filed as functional. An outline of the steps:
as §1

The test system of assay [5] is Rattus norvegicus. Nature of the assay: Inhibitory activity against AII-Induced Pressor response at 0.3 mg/Kg at 6 hour. It is filed as functional. An outline of the steps:
as §1

The test system of assay [6] is Rattus norvegicus. Kind of assay: Inhibitory activity against AII-Induced Pressor response at 0.3 mg/Kg at 3 hour. It is filed as functional. The method in brief: as §1
The subject of assay [7] is Rattus norvegicus. Nature of the assay: Inhibitory activity against AII-Induced Pressor response at 0.1 mg/Kg at 6 hour. It is filed as functional. An outline of the steps:
as §1

Assay [8] has as its system Rattus norvegicus. Kind of assay: Inhibitory activity against AII-Induced Pressor response at 0.1 mg/Kg at 3 hour. It is filed as functional. The method in brief:
as §1

In assay [9] the test system is Rattus norvegicus. Nature of the assay: Inhibitory activity against AII-Induced Pressor response at 0.03 mg/Kg at 6 hour. It is filed as functional. An outline of the steps:
as §1

The target of assay [10] is Angiotensin II receptor (Rattus norvegicus) (UniProt P29089+P25095+P35351). Kind of assay: In vivo inhibitory activity against angiotensin II induced pressor response in anesthetized normotensive rats. It is filed as functional, organism-based. The method in brief: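 Male Wistar-Imamichi rats (300–400 g) under inactin (100 mg/kg ip), with femoral arterial and venous cannulae. AII 50 ng/kg iv every 10 min until responses were constant. Compound in DMSO was then given iv and AII re-injected 2 min later.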

For assay [11], the system named is Rattus norvegicus. Kind of assay: Inhibitory activity against AII-Induced Pressor response at 1 mg/kg at 1 hr. It is filed as functional. An outline of the steps:
as §1

Assay [12] has as its system Rattus norvegicus. Kind of assay: Inhibitory activity against AII-Induced Pressor response at 0.3 mg/Kg at 3 hr. It is filed as functional. An outline of the steps: as §1
Assay [13] deals with Rattus norvegicus. Nature of the assay: Inhibitory activity against AII-Induced Pressor response at 1 mg/kg at 3 hour. It is filed as functional. As to conditions: 1 mg/kg. An outline of the steps:
as §1

Assay [14] concerns Rattus norvegicus. Kind of assay: Inhibitory activity against AII-Induced Pressor response at 1 mg/kg at 6 hour. It is filed as functional. The method in brief:
as §1

Assay [15] relates to Rattus norvegicus. Nature of the assay: Inhibitory activity against AII-Induced Pressor response at 3 mg/Kg at 1 hr. It is filed as functional. An outline of the steps:
as §1

Assay [16] relates to Rattus norvegicus. Nature of the assay: Inhibitory activity against AII-Induced Pressor response at 1 mg/Kg at 6 hour. It is filed as functional. The method in brief: as §1
Assay [17] has as its target T1, Type-1 angiotensin II receptor (Bos taurus, UniProt P25104).
T1 sequence (P25104 whole entry): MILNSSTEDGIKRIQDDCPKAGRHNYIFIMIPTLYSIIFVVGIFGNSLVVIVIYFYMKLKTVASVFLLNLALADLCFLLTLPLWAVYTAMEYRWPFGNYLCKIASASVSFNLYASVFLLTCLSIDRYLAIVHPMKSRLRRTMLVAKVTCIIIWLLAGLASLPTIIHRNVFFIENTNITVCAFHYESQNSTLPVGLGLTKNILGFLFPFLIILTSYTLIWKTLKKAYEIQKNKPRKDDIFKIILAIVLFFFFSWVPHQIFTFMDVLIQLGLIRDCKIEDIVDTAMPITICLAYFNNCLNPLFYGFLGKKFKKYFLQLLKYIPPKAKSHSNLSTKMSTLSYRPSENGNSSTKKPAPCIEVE
Nature of the assay: In vitro for inhibition of [125I]-angiotensin II (0.1 nM) binding to angiotensin II receptor type 1 in membrane fractions of bovine adrenal cortex. It is filed as tissue-based.

Assay [18] concerns Rattus norvegicus. Nature of the assay: Inhibitory activity against AII-Induced Pressor response at 1 mg/Kg at 3 hour. It is filed as functional. The method in brief:
as §1

Assay [19] concerns Rattus norvegicus. Nature of the assay: Inhibitory activity against AII-Induced Pressor response at 1 mg/Kg at 1 hr. It is filed as functional. An outline of the steps:
as §1

pIC50: −log10 of the molar value. Where “and” joins values, the source holds several entries; their conditions need not be identical. Identical values can stand only once.

As for `CCCc1nc(C(C)(C)O)c(C(=O)OCOC(=O)C(C)(C)C)n1Cc1ccc(-c2ccccc2-c2nn[nH]n2)cc1`, the inhibition in vivo at 0.03 mg/kg in the assay on Rattus norvegicus [1] was 41%; in the assay on Rattus norvegicus [2] it was 29%; in the assay on Rattus norvegicus [9] it was 43%. Also, the results for the inhibition in vivo at 0.1 mg/kg in the assay on Rattus norvegicus [3], with Rattus norvegicus [7] and in the assay with Rattus norvegicus [8] were 75%, 70% and 84%, respectively. Also, the inhibition in vivo at 0.3 mg/kg came out at 76% in the assay with Rattus norvegicus [4], 90% in the assay with Rattus norvegicus [5] and 85% in the assay with Rattus norvegicus [6].
In the case of `CCCc1nc(CO)c(C(=O)O)n1Cc1ccc(-c2ccccc2-c2nn[nH]n2)cc1`, the inhibition in vivo at 0.3 mg/kg was determined as 76% with Rattus norvegicus [4], 65% in the assay with Rattus norvegicus [5] and 75% with Rattus norvegicus [6]. Also, in assay [10], the ID50 is 6.2 µg/kg.
The corresponding values for `CCCc1nc(C(C)O)c(C(=O)O)n1Cc1ccc(-c2ccccc2-c2nn[nH]n2)cc1` (configuration not stated) are 80%, 69%, 78% and 6.3 µg/kg.
Consider `CCCc1nc(C(C)(C)O)c(C(=O)OCOC(=O)C(C)(C)C)n1Cc1ccc(-c2ccccc2C(=O)O)cc1`, for which the inhibition in vivo at 1 mg/kg is 52% in the assay with Rattus norvegicus [11] and 75% in the assay on Rattus norvegicus [14] (Rattus norvegicus, 6 h, dose 1 mg/kg). Also, the inhibition in vivo at 0.3 mg/kg was 32% in the assay with Rattus norvegicus [12] and 43% in the assay with Rattus norvegicus [4]. Further, the Inhibition is 61% and 85% in the assay with Rattus norvegicus [13]; 87% in the assay with Rattus norvegicus [14] (dose 3 mg/kg, in the assay text read “3 mg/kg” for “1 mg/kg”). Also, the inhibition in vivo at 3 mg/kg with Rattus norvegicus [15] came to 85%.
With `CCCc1nc(C(C)(C)O)c(C(=O)O)n1Cc1ccc(-c2ccccc2-c2nnn[nH]2)cc1` [OLMESARTAN], the figures for the inhibition in vivo at 1 mg/kg in the assay with Rattus norvegicus [16], with Rattus norvegicus [18] and in the assay on Rattus norvegicus [19] were 93%, 98% and 98%, respectively. For the same compound, the inhibition in vivo at 0.3 mg/kg was found to be 83% in the assay on Rattus norvegicus [4], 78% in the assay on Rattus norvegicus [5] and 77% in the assay with Rattus norvegicus [6]. The same compound had a pIC50 in assay [17] of 8.09. In addition, in assay [10], the ID50 worked out at 7.9 µg/kg.

The inhibition in vivo is the change of the read-out against control, counted positive when it falls. A high value points to a strong effect. Broadly, the Inhibition is the share of the control response that was lost under treatment. A high value points to a response far below the control. Usually pIC50 stands for the IC50 on a negative log10 scale, so that one unit is a factor of ten. Lower therefore signals a large IC50.

(Values after ChEMBL document CHEMBL1129298, “Nonpeptide angiotensin II receptor antagonists: synthesis, biological activities, and structure-activity relationships of imidazole-5-carboxylic acids bearing alkyl, alkenyl, and hydroxyalkyl substituents at the 4-position and their related compounds” (J Med Chem, 1996).)
